hERG protect = hERG (human) protection from proarrhythmic block; Q12809; CHO-hERG, FluxOR thallium flux, dofetilide IC70 present; activation (rescue from dofetilide block), less the hit threshold, % at 10 µM; 0.51% of 310,000 active;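 active means activation above the mean of controls blocked by dofetilide plus 5 SD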;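 further: thallium influx through hERG after potassium depolarization seen as dye fluorescence rise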
Target sequence (Q12809 whole entry, looked up): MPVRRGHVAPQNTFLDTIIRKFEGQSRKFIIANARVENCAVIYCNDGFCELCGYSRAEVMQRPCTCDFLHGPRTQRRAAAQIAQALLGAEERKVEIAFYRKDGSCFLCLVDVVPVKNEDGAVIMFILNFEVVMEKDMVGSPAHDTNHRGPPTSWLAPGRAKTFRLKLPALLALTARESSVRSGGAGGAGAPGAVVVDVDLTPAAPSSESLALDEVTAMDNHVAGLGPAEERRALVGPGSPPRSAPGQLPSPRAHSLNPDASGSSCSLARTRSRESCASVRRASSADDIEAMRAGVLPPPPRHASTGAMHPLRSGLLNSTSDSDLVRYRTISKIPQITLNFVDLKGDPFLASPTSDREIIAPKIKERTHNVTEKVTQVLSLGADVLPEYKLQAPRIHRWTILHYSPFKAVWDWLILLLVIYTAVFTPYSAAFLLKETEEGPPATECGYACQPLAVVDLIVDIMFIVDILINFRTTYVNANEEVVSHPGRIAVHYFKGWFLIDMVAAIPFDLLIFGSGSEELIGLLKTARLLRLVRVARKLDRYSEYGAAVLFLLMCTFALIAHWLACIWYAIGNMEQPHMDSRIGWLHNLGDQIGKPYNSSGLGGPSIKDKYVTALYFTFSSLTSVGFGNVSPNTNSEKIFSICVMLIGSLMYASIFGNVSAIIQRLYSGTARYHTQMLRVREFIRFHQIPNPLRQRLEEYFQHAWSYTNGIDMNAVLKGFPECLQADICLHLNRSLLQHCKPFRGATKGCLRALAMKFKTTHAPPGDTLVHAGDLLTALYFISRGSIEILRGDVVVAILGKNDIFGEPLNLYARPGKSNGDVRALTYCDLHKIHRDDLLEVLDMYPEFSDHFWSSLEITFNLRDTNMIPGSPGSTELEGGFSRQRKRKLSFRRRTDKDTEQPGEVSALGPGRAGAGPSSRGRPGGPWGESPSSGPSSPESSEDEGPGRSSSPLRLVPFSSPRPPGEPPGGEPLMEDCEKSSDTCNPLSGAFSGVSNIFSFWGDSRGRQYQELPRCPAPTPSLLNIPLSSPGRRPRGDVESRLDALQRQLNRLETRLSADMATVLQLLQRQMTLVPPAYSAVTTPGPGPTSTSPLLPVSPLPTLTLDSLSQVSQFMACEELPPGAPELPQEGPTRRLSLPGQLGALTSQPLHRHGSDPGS
KCNQ1 inh = inhibitors of human KCNQ1 potassium channel | P51787 | CHO-K1 KCNQ1, FluxOR thallium flux fluorescence; stronger effect = higher value | 1.3% of 310,000 active | B-score at 10 µM;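 active means compounds whose thallium flux B-score, printed positive for inhibition, exceeds three library SD while starting fluorescence stays within three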;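 further: channel opened by potassium depolarization with thallium stimulus after 20 min compound exposure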
KCNQ1 act = human KCNQ1 channel potentiation or activation. P51787. CHO-K1 KCNQ1, thallium flux FluxOR fluorescence; stronger effect = higher value. B-score at 10 µM. 0.35% of 310,000 active. AID 2648;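 active means fluorescence ratio B-score, a plate-corrected score, at least three library SD, with initial intensity B-score within 5 SD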
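Schedule – 37 °C overnight plating, 90-min dark dye load, 20-min compound pretreatment · System – stable KCNQ1 CHO-K1 line · Probe or stimulus – thallium- and potassium-containing depolarizing buffer · Measured by – kinetic FluxOR fluorescence, 10 s baseline plus 110 s post-stimulus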
KCNK3 block = human KCNK3 channel inhibition, primary screen. CHO-KCNK3 thallium flux, FluxOR fluorescence; stronger effect = lower value. O14649. B-score at 10 µM. 0.84% of 340,000 active;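 active means B-score under library mean minus 4 SD, starting fluorescence ratio at most library mean plus 5 SD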;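 further: more negative B-score means stronger inhibition of thallium flux through KCNK3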
KCNK9 inh = inhibitors of human KCNK9 two-pore domain potassium channel; B-score at 10 µM; HEK293 KCNK9, FluxOR thallium flux fluorescence; stronger effect = lower value; AID 488922; Q9NPC2; 1.2% of 310,000 active;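 active means ratio B-score over 3 SD below the library mean, with starting fluorescence within 5 SD of its mean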;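 further: negative B-score means less thallium flux so channel inhibition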
KCNK9 inh conf = human KCNK9 inhibitor confirmation; shares compounds with KCNK9 inh; inhibition, % at 10 µM; 43% of 4,900 active; AID 492992; HEK293 KCNK9 cells, FluxOR thallium flux fluorescence;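 active means thallium signal inhibited by more than 5 SD of the compound-free buffer control wells, on both duplicate plates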
Kir2-1 spec = selectivity of KCNK9 modulators against mouse Kir2.1. shares compounds with KCNK9 inh. Kir2.1 cells, FluxOR thallium flux fluorescence. inhibition, % at 10 µM. 4% of 4,900 active;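 active means thallium signal drop more than 5 SD beyond the mean of the no-compound control wells, seen in both duplicate plates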;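 further: signal is fluorescence rise after thallium addition divided by baseline fluorescence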
KCNK9 uninduced = non-induced cell nonspecific activity of KCNK9 modulators; shares compounds with KCNK9 inh; non-induced KCNK9-HEK293, FluxOR thallium flux; inhibition, % at 10 µM; 40% of 4,900 active;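 active means thallium signal drop beyond 5 SD of the untreated control mean, on both duplicate plates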
Of the large screens only hits and unclear results are named; the others gave an inactive call (follow-up assays come after a bar, where shown). Only some compounds are listed: those with a hit (about 3.1% of all), similar ones and a draw of the others.

COc1ccc(C)cc1NC(=O)C(OC(=O)CNC(=O)c1ccc(Br)cc1)c1ccccc1 (stereo not given)	KCNK9 inh -10 | KCNK9 inh conf 36.0% | Kir2-1 spec inactive | KCNK9 uninduced 37.5%
O=C(NCCC1=CCCCC1)C(=O)c1c[nH]c2ccccc12	none
O=C1c2ccccc2C(=O)N1CC#CCN1CCN(C(c2ccccc2)c2ccccc2)CC1	none | KCNK9 inh conf inactive | Kir2-1 spec inactive | KCNK9 uninduced inactive
CCN1/C(=C/c2ccc3ccccc3[n+]2CC)C=Cc2ccccc21	KCNQ1 inh 13, KCNK3 block -9, KCNK9 inh -18 | KCNK9 inh conf 86% | Kir2-1 spec 94% | KCNK9 uninduced 59%
O=C(Nc1cccc(S(=O)(=O)N2CCCCC2)c1)C1CCN(C(=O)c2ccc(Cl)cc2)CC1	none (no result: hERG protect, KCNQ1 inh, KCNQ1 act, KCNK9 inh)
O=C1NC(=S)NC(=O)C1=Cc1ccccc1C(=O)O	none (no result: hERG protect, KCNQ1 inh, KCNQ1 act, KCNK9 inh)
COC(=O)Cn1c(=O)n(CCc2ccccc2)c(=O)c2c3c(sc21)CCCC3	none | KCNK9 inh conf inactive | Kir2-1 spec inactive | KCNK9 uninduced inactive
O=C(Nc1ccccc1)N1N=CCC1c1ccccc1 (stereo not given)	none
O=S(=O)(NCCc1ccncc1)c1cc(Br)ccc1F	none
COc1ccccc1C(=O)NNC(=S)Nc1ccccc1	none
CN(Cc1ccccc1)S(=O)(=O)c1ccc(N2CCCC2=O)cc1	none (no result: hERG protect, KCNQ1 inh, KCNQ1 act, KCNK9 inh)
C#CCn1c(S(=O)(=O)Cc2ccc(OC)cc2)nc(-c2ccccc2)c1-c1ccccc1	KCNK3 block -9.4, KCNK9 inh -18 | KCNK9 inh conf 62% | Kir2-1 spec inactive | KCNK9 uninduced 26%
Nc1oc2ccc(F)cc2c(=O)c1C=O	none
CCOC(=O)C1(CC2CC2)CCN(Cc2ccc3cccc(F)c3n2)CC1	none | KCNK9 inh conf inactive | Kir2-1 spec inactive | KCNK9 uninduced inactive
COc1ccc(C)cc1NC(=O)C(OC(=O)c1ccc(Cl)c(S(=O)(=O)N(C)c2ccccc2)c1)c1ccccc1 (stereo not given)	KCNK3 block -9.78, KCNK9 inh -9.65 | KCNK9 inh conf 42.0% | Kir2-1 spec inactive | KCNK9 uninduced inactive
O=c1c2ccccc2nc(-c2ccccc2Cl)n1O	none
Cc1ccc(NC(=O)CSC(C)c2nc3ccccc3c(=O)[nH]2)cc1 (stereo not given)	none
O=C(CS(=O)(=O)c1ccccc1)Nc1ncc([N+](=O)[O-])s1	none
Cc1ccc(C23CC4CC(CC(C(=O)N5CCN(C)CC5)(C4)C2)C3)cc1	none
Cc1nc2ccccc2c(=O)n1/N=C/c1ccc(F)cc1	none
Brc1ccc(OCc2nnc(SCC3CCCCC3)o2)cc1	KCNK9 inh -8.8 | KCNK9 inh conf 26% | Kir2-1 spec inactive | KCNK9 uninduced 36%
COc1ccc(NC(=O)CSc2ccc3nnc(-c4ccccn4)n3n2)c(OC)c1	none
O=C(CCCN1C(=O)c2cccnc2C1=O)Nc1ccc(F)cc1Cl	none
CCCc1nn2c(=O)cc(CSCC(=O)Nc3nnc(CC)s3)nc2s1	none
Cc1cc(C(=O)Nc2ccc(Cl)cc2)c(C)n1Cc1cccs1	none | KCNK9 inh conf inactive | Kir2-1 spec inactive | KCNK9 uninduced inactive
COc1ccccc1/C=C/C=N/N1CCN(Cc2ccccc2)CC1	none | KCNK9 inh conf inactive | Kir2-1 spec inactive | KCNK9 uninduced inactive
COC(=O)c1c(NC(=O)c2ccccc2)sc2c1CC(C)(C)OC2	none
Cc1cccc(NC(=O)CSc2cc(C)c(C#N)c3nc4ccccc4n23)c1	none | KCNK9 inh conf inactive | Kir2-1 spec inactive | KCNK9 uninduced inactive
COc1ccc(CNC(=O)C(c2ccc(C)cc2)N(Cc2cccs2)C(=O)c2ccc3c(c2)OCCO3)cc1 (stereo not given)	none | KCNK9 inh conf inactive | Kir2-1 spec inactive | KCNK9 uninduced inactive
CCCCC(=O)NCCNC(=O)c1cc(OCC(F)(F)F)ccc1OCC(F)(F)F	none
COc1cccc(NC(=O)CN(C)CC(=O)c2c(C)[nH]c3ccccc23)c1	none (no result: hERG protect, KCNQ1 inh, KCNQ1 act, KCNK9 inh)
CO/N=C(\c1nonc1N)N1CCN(c2ccc(Cl)cc2[N+](=O)[O-])CC1	KCNK9 inh -8.27 | KCNK9 inh conf 31.5% | Kir2-1 spec inactive | KCNK9 uninduced 39.0%
O=C(NCCc1cn2ccccc2n1)c1ccccc1F	none
Cc1cccc(CSc2nc(N)c(C#N)c(-c3cccs3)c2C#N)c1	KCNK9 inh -8.5 | KCNK9 inh conf 48% | Kir2-1 spec inactive | KCNK9 uninduced 46%
O=C(c1ccc2ccccc2c1)C1CCCN(C(=O)c2cnccn2)C1 (stereo not given)	none | KCNK9 inh conf inactive | Kir2-1 spec inactive | KCNK9 uninduced inactive
CN(C(=O)CSc1nc(-c2cccs2)nc2ccccc12)C1CCS(=O)(=O)C1 (stereo not given)	none (no result: hERG protect, KCNQ1 inh, KCNQ1 act, KCNK9 inh)
COc1ccc(NC2CCCN(C(=O)c3cn(C)c4ccccc34)C2)cc1 (stereo not given)	none | KCNK9 inh conf inactive | Kir2-1 spec inactive | KCNK9 uninduced inactive
CCOc1ccccc1N1CCN(C/C=C/c2ccc(N(C)C)cc2)CC1	none | KCNK9 inh conf inactive | Kir2-1 spec inactive | KCNK9 uninduced inactive
COc1ccc(N2CC(C)Cn3c2nc2c3c(=O)n(Cc3ccc(C)cc3)c(=O)n2C)c(OC)c1 (stereo not given)	none | KCNK9 inh conf inactive | Kir2-1 spec inactive | KCNK9 uninduced inactive
O=C(CSc1ncccn1)NCc1ccc(Cl)cc1	none
COc1ccc(NC(=S)NNc2ccc(C(=O)O)cc2)cc1	none
C[C@@H]1COC(=O)[C@@H](CC(=O)OC(C)(C)C)C/C=C\C[C@H](CC(=O)NCCO)C(=O)N1	none (no result: hERG protect, KCNQ1 inh, KCNQ1 act, KCNK9 inh)
Nc1nc2c(s1)CCc1ccccc1-2	none
O=C1CC(c2ccccc2)(c2ccccc2)c2ccccc21	none (no result: hERG protect, KCNQ1 inh, KCNQ1 act, KCNK9 inh)
Cc1cc(C(=O)NCC(=O)OC(C(=O)Nc2cc(C(F)(F)F)ccc2Cl)c2ccccc2)ccc1[N+](=O)[O-] (stereo not given)	KCNK3 block -9.54, KCNK9 inh -19.8 | KCNK9 inh conf 62.0% | Kir2-1 spec inactive | KCNK9 uninduced 31.5%
O=c1[nH]c(C2CCCCC2)nc2ccccc12	none
CCn1cc(/C=N\NC(=O)c2ccc3c(c2)c(C)c(C)n3Cc2ccccc2)c(C)n1	KCNK9 inh -19 | KCNK9 inh conf 68% | Kir2-1 spec inactive | KCNK9 uninduced 27%
CCn1c2ccccc2c2cc(NC(=O)c3cccc(OC)c3)ccc21	KCNK9 inh -12 | KCNK9 inh conf 43% | Kir2-1 spec inactive | KCNK9 uninduced 36%
CCOC(=O)c1ccc(Oc2nc(N(C)C)nc(N(C)C)n2)cc1	none

Bioassay records as filed in PubChem BioAssay.
